According to ChEMBL document CHEMBL5058577, “EUbOPEN Chemogenomics Library 2 (Multiplex)” (2022):

Tested on: HEK-293T
Assay: Multiplex assay against HEK293T
Format: toxicity, cell-based
Details: human
Summary of the method: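 At seeding, live cells were stained with Hoechst33342, BioTracker Green Microtubule Cytoskeleton Dye, MitoTracker Red and Annexin V Alexa Fluor 680. After compound addition they were imaged on a CQ1 microscope at 37°C and 5% CO2, and CellPathfinder machine-learning gating sorted them into Hoechst high-intensity objects or normal cells, with normal cells further split into healthy, pyknosed or fragmented nuclei and pyknosed cells into mitotic or apoptotic. Tubulin, mitochondrial-mass and membrane-permeability phenotypes are given as per cents of cells with healthy nuclei.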

[1] = 12 h, 1 µM, compound concentration 1 uM, replicate 1
[2] = 12 h, 1 µM, compound concentration 1 uM, replicate 2
[3] = 12 h, 10 µM, compound concentration 10 uM, replicate 1
[4] = 12 h, 10 µM, compound concentration 10 uM, replicate 2
[5] = 24 h, 1 µM, compound concentration 1 uM, replicate 1
[6] = 24 h, 1 µM, compound concentration 1 uM, replicate 2
[7] = 24 h, 10 µM, compound concentration 10 uM, replicate 1
[8] = 24 h, 10 µM, compound concentration 10 uM, replicate 2
[9] = 48 h, 1 µM, compound concentration 1 uM, replicate 1
[10] = 48 h, 1 µM, compound concentration 1 uM, replicate 2
[11] = 48 h, 10 µM, compound concentration 10 uM, replicate 1
[12] = 48 h, 10 µM, compound concentration 10 uM, replicate 2

Cc1noc(-c2ccc(-c3ccc(CC(=O)O)cc3)cc2)c1NC(=O)O[C@H](C)c1ccccc1Cl
Population Apoptotic (%) [1]: 29% | Population Fragmented Nuclei (%) [1]: 7% | Population Healthy Nuclei (%) [1]: 79% | Population Hoechst High Intensity Objects (%) [1]: 5% | Population Membrane Permeable-Phenotype (%) [1]: 0% | Population Mitochondria Different-Phenotype (%) [1]: 38% | Population Mitotic Cells (%) [1]: 70% | Population Normal (%) [1]: 94% | Population Pyknosed Nuclei (%) [1]: 13% | Population Tubulin-Different-Phenotype (%) [1]: 29% | Total Cell Count [1]: 403 | Population Apoptotic (%) [2]: 59% | Population Fragmented Nuclei (%) [2]: 4% | Population Healthy Nuclei (%) [2]: 77% | Population Hoechst High Intensity Objects (%) [2]: 11% | Population Mitochondria Different-Phenotype (%) [2]: 69% | Population Mitotic Cells (%) [2]: 40% | Population Normal (%) [2]: 88% | Population Pyknosed Nuclei (%) [2]: 17% | Population Tubulin-Different-Phenotype (%) [2]: 28% | Total Cell Count [2]: 296 | Population Apoptotic (%) [3]: 51% | Population Fragmented Nuclei (%) [3]: 11% | Population Healthy Nuclei (%) [3]: 68% | Population Hoechst High Intensity Objects (%) [3]: 7% | Population Membrane Permeable-Phenotype (%) [3]: 0% | Population Mitochondria Different-Phenotype (%) [3]: 72% | Population Mitotic Cells (%) [3]: 48% | Population Normal (%) [3]: 92% | Population Pyknosed Nuclei (%) [3]: 20% | Population Tubulin-Different-Phenotype (%) [3]: 65% | Total Cell Count [3]: 295 | Population Apoptotic (%) [4]: 41% | Population Fragmented Nuclei (%) [4]: 8% | Population Healthy Nuclei (%) [4]: 72% | Population Hoechst High Intensity Objects (%) [4]: 14% | Population Mitochondria Different-Phenotype (%) [4]: 69% | Population Mitotic Cells (%) [4]: 58% | Population Normal (%) [4]: 85% | Population Pyknosed Nuclei (%) [4]: 18% | Population Tubulin-Different-Phenotype (%) [4]: 34% | Total Cell Count [4]: 341 | Population Apoptotic (%) [5]: 22% | Population Fragmented Nuclei (%) [5]: 10% | Population Healthy Nuclei (%) [5]: 79% | Population Hoechst High Intensity Objects (%) [5]: 5% | Population Membrane Permeable-Phenotype (%) [5]: 0% | Population Mitochondria Different-Phenotype (%) [5]: 23% | Population Mitotic Cells (%) [5]: 77% | Population Normal (%) [5]: 94% | Population Pyknosed Nuclei (%) [5]: 9% | Population Tubulin-Different-Phenotype (%) [5]: 17% | Total Cell Count [5]: 570 | Population Apoptotic (%) [6]: 40% | Population Fragmented Nuclei (%) [6]: 9% | Population Healthy Nuclei (%) [6]: 80% | Population Hoechst High Intensity Objects (%) [6]: 7% | Population Mitochondria Different-Phenotype (%) [6]: 42% | Population Mitotic Cells (%) [6]: 60% | Population Normal (%) [6]: 92% | Population Tubulin-Different-Phenotype (%) [6]: 20% | Total Cell Count [6]: 378 | Population Apoptotic (%) [7]: 39% | Population Fragmented Nuclei (%) [7]: 7% | Population Healthy Nuclei (%) [7]: 76% | Population Hoechst High Intensity Objects (%) [7]: 8% | Population Membrane Permeable-Phenotype (%) [7]: 1% | Population Mitochondria Different-Phenotype (%) [7]: 58% | Population Mitotic Cells (%) [7]: 60% | Population Normal (%) [7]: 91% | Population Pyknosed Nuclei (%) [7]: 16% | Population Tubulin-Different-Phenotype (%) [7]: 47% | Total Cell Count [7]: 352 | Population Apoptotic (%) [8]: 32% | Population Fragmented Nuclei (%) [8]: 9% | Population Healthy Nuclei (%) [8]: 75% | Population Hoechst High Intensity Objects (%) [8]: 16% | Population Membrane Permeable-Phenotype (%) [8]: 0% | Population Mitochondria Different-Phenotype (%) [8]: 53% | Population Mitotic Cells (%) [8]: 68% | Population Normal (%) [8]: 83% | Population Pyknosed Nuclei (%) [8]: 15% | Population Tubulin-Different-Phenotype (%) [8]: 38% | Total Cell Count [8]: 390 | Population Apoptotic (%) [9]: 17% | Population Fragmented Nuclei (%) [9]: 11% | Population Healthy Nuclei (%) [9]: 82% | Population Hoechst High Intensity Objects (%) [9]: 4% | Population Membrane Permeable-Phenotype (%) [9]: 1% | Population Mitochondria Different-Phenotype (%) [9]: 20% | Population Mitotic Cells (%) [9]: 82% | Population Normal (%) [9]: 95% | Population Pyknosed Nuclei (%) [9]: 5% | Population Tubulin-Different-Phenotype (%) [9]: 14% | Total Cell Count [9]: 930 | Population Apoptotic (%) [10]: 35% | Population Fragmented Nuclei (%) [10]: 12% | Population Healthy Nuclei (%) [10]: 76% | Population Membrane Permeable-Phenotype (%) [10]: 0% | Population Mitochondria Different-Phenotype (%) [10]: 34% | Population Mitotic Cells (%) [10]: 64% | Population Pyknosed Nuclei (%) [10]: 10% | Population Tubulin-Different-Phenotype (%) [10]: 21% | Total Cell Count [10]: 494 | Population Apoptotic (%) [11]: 38% | Population Fragmented Nuclei (%) [11]: 10% | Population Healthy Nuclei (%) [11]: 79% | Population Hoechst High Intensity Objects (%) [11]: 6% | Population Membrane Permeable-Phenotype (%) [11]: 0% | Population Mitochondria Different-Phenotype (%) [11]: 40% | Population Mitotic Cells (%) [11]: 61% | Population Normal (%) [11]: 93% | Population Pyknosed Nuclei (%) [11]: 10% | Population Tubulin-Different-Phenotype (%) [11]: 33% | Total Cell Count [11]: 445 | Population Apoptotic (%) [12]: 46% | Population Fragmented Nuclei (%) [12]: 13% | Population Healthy Nuclei (%) [12]: 74% | Population Hoechst High Intensity Objects (%) [12]: 10% | Population Membrane Permeable-Phenotype (%) [12]: 1% | Population Mitochondria Different-Phenotype (%) [12]: 35% | Population Mitotic Cells (%) [12]: 53% | Population Normal (%) [12]: 89% | Population Pyknosed Nuclei (%) [12]: 11% | Population Tubulin-Different-Phenotype (%) [12]: 25% | Total Cell Count [12]: 508
